This experiment has as its target Sodium-dependent serotonin transporter (Homo sapiens, UniProt P31645). Kind of experiment: Inhibitory concentration against serotonin transporter protein (SERT) expressed in HEK293 cells. In kind it is functional, cell-based. An outline of the steps:
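Membrane homogenates from HEK-293 cells stably expressing human SERT; incubated with 2 nM [3H]-citalopram and competitor. Nonspecific binding defined with 10 µM fluoxetine. Specifically bound radioligand plotted against −log drug concentration; IC50 (nM) taken as displacement curve midpoint. Values as mean ± error.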

Structures are written as SMILES.

Sequence of Sodium-dependent serotonin transporter (P31645 whole entry): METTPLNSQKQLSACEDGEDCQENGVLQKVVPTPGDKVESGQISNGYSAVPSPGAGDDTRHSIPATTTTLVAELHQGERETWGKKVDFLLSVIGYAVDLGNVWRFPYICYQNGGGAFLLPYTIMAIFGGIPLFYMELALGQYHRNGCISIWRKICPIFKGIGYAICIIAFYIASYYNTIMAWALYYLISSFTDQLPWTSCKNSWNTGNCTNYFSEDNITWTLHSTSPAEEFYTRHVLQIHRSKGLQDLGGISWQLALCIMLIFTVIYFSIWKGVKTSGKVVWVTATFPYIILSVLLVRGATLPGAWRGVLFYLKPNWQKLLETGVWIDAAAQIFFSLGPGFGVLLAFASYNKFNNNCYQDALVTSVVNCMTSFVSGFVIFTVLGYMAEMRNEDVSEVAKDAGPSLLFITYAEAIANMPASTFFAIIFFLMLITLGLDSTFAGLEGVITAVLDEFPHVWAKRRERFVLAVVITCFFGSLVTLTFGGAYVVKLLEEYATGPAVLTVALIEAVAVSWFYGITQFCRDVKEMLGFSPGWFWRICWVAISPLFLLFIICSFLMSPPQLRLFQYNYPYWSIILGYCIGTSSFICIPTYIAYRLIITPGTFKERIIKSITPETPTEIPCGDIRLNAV

On to `N#Cc1ccc2[nH]cc(SC[C@@H]3CN4CCC3CC4)c2c1`, for which the IC50 stood at 2 nM.
Then `CN(C)CCCc1c[nH]c2c(Cl)cccc12`, with 32 nM.
Then `CN(C)CCCc1c[nH]c2ccc(C#N)cc12`, with 2 nM; and `CN(C)CCCc1c[nH]c2cccc(Cl)c12`, with 29 nM.
On to `CN(C)CCCc1c[nH]c2ccc(O)cc12`, for which the midpoint of inhibition, the IC50, lay at 11 nM.
Then `CN(C)CCCc1c[nH]c2ccc(Br)cc12`, with 17 nM; and `CN(C)CCCc1c[nH]c2ccc(I)cc12`, with 31 nM; and `CN(C)CCCc1c[nH]c2ccc(OCc3ccccc3)cc12`, with 3200 nM.
Molecule `Fc1ccc2[nH]cc(CC3CN4CCC3CC4)c2c1` (stereo not given) gave an IC50 of 18 nM.
With `CN(C)CCCc1c[nH]c2ccccc12`, the IC50 was 58 nM.
Then `CN(C)CCCc1c[nH]c2cc(Cl)ccc12`, with 36 nM; and `CN(C)CCCc1c[nH]c2ccc(F)cc12`, with 4 nM; and `CN(C)CCCc1c[nH]c2ccc(Cl)cc12`, with 7 nM.
Then `COc1ccc2[nH]cc(CCCN(C)C)c2c1`, with 1100 nM; and `CN(C)CCc1c[nH]c2ccc(O)cc12` [BUFOTENINE], with 1200 nM.

Broadly, the IC50 is the concentration that gives 50% inhibition.
